Results taken from PMC9352169 (ACS Omega, 2022).
Values joined by “and” are separate entries in the source; they are usually repeats but may differ in a detail not shown here. Equal values may be shown once.

Legend:
supercoiled pcDNA = assay: Photoinduced pcDNA cleavage; type: biochemical; settings: 250 μM complex + 0.1 μM pcDNA
[1] = Substitution kinetics of chlorides by L-methionine; type: physicochemical; settings: Nu = L-Met, 35 °C, pH 7.2
How it was run: (§1)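 Chloride substitution was followed by UV-vis under pseudo-first-order conditions: complex 50 μM with the nucleophile in ≥20-fold excess, in 5 mM Tris–HCl/50 mM NaCl, pH 7.2. Complex stocks were 5 mM in 5% DMF. Runs spanned 25–55 °C at 10 °C intervals, and the Tu trace was taken at 524 nm. Rate constants came from kobs vs [nucleophile] plots, with activation parameters from temperature dependence.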

[2] = tested on: guanosine-5′-monophosphate, 5′-GMP; assay: Substitution kinetics of chlorides by guanosine-5′-monophosphate; type: physicochemical; settings: Nu = 5′-GMP, 35 °C
How it was run: as §1

[3] = tested on: human breast adenocarcinoma, MCF-7 cell line; assay: MTT cytotoxicity assay, MCF-7; type: cell-based; settings: for SI (IC50 of Vero cell line/IC50 of MCF-7 cell line): Vero vs MCF-7
How it was run: (§2)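 MTT viability assay. Vero cells were grown in MEM and MCF-7 cells in DMEM, both with 10% FBS and penicillin/streptomycin, at 37 °C and 5% CO2. Cells were exposed 24 h to test complex at 2, 4, 8, 16, 32 and 64 (DMSO stock). Viability was expressed relative to untreated control and IC50 computed. Values are mean ± SD of three independent experiments. SI = IC50 Vero / IC50 MCF-7.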

BSA = BSA (Bos taurus, UniProt P02769); assay: BSA fluorescence quenching titration; type: binding, bovine
Sequence of BSA (P02769 25-607): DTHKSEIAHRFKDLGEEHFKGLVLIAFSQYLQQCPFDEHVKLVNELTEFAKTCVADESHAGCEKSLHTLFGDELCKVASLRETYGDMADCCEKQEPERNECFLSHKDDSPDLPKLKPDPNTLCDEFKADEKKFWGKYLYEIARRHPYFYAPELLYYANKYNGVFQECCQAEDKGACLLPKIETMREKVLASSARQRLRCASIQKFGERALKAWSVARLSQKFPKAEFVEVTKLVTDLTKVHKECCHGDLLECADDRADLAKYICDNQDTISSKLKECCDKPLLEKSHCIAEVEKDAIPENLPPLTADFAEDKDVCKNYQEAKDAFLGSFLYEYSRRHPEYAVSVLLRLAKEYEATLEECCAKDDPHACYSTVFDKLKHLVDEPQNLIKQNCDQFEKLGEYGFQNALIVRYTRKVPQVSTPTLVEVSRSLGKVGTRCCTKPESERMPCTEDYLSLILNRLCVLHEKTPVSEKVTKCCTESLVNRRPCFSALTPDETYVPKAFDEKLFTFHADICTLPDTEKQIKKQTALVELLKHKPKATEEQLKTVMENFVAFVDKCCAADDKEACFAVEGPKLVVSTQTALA
How it was run: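 Complex stocks were 5 mM in DMSO, diluted in buffer, and samples were incubated about 14 h at 37 °C before reading. Emission was read at 348 nm and checked for inner-filter effects by UV-vis. Data were fitted by Stern–Volmer and Scatchard analysis.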

normal Vero cell line = assay: MTT cytotoxicity assay, Vero; type: cell-based; settings: read-out: IC50 normal Vero, 24 h incubation, n = 3
How it was run: as §2

[4] = Substitution kinetics of chlorides by thiourea; type: physicochemical; settings: Nu = Tu, 35 °C
How it was run: as §1

EtBr + CT-DNA adduct = assay: Fluorescence EtBr exchange titration on CT-DNA; type: binding, calf
How it was run: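 Competitive EtBr displacement used EtBr 20.0 μM and CT-DNA 20.0 μM with test complex added at 0–150 μM, in 5 mM Tris/50 mM NaCl, pH 7.2. Samples were equilibrated about 14 h at 37 °C. Emission was 596 nm (excitation 510 nm), with inner-filter check. Data were analysed as Stern–Volmer Io/I vs [Q] and Scatchard log[(Io–I)/I] vs log[Q].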

CT-DNA = CT-DNA UV-vis absorption titration; type: binding, calf; settings: Van't Hoff equation ΔG = −RT lnKb
How it was run: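 UV-vis titration of test complex (14 μM) with CT-DNA (0–90 μM) in 5 mM Tris–HCl/50 mM NaCl, pH 7.2. Complex came from a 5 mM DMSO stock diluted in buffer, and samples were equilibrated about 14 h at 37 °C. The binding constant came from absorbance changes, and ΔG from it.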

zebrafish embryos [5] = assay: Zebrafish embryo acute toxicology; type: in vivo, Danio rerio; settings: for morphological changes in zebrafish embryos: even at 90 M (printed); for LC50: zebrafish embryos
zebrafish embryos [6] = settings: cited from earlier work

## [Cl-].[Cl-].[Pt+2].[Ru+2].c1ccc(-c2nc3cc4ccccc4cc3nc2-c2ccccn2)nc1.c1cnc2c(c1)ccc1cccnc12.c1cnc2c(c1)ccc1cccnc12 [C3, [(1,10-phenanthroline)2Ru(II)(μ-2,3-bis(2-pyridyl)benzo[g]quinoxaline)Pt(II)dichloride]^2+]
Supercoiled pcDNA
  % of NC (pcDNA cleavage): 17%
[1]; first step
  k2^1st × 10^1: 3.10 ± 0.26 M^–1 s^–1
[1]; second step (ring closure)
  k1^2nd × 10^4: 2.08 ± 0.33 ^a s^–1
[2]; first step, pH 7.2
  k2^1st × 10^1: 1.39 ± 0.15 M^–1 s^–1
[2]; second step back reaction
  k–1^2nd × 10^5: 2.22 ± 0.04 s^–1
[2]; second step, pH 7.2
  k2^2nd × 10^2: 2.20 ± 0.10 M^–1 s^–1
[3]
  SI (IC50 of Vero cell line/IC50 of MCF-7 cell line): 5.55 and 5.23
[3]; read-out: IC50 breast cancer MCF-7, MTT, 24 h incubation, n = 3
  IC50: 3.1 ± 0.8 µM
BSA
  experimental ΔG of binding with BSA: −31.97 kJ mol^–1
BSA; BSA 1.08 μM, λem = 348 nm
  Ksv × 10^–5: 2.65 ± 0.22 M^–1
BSA; BSA quenching
  kq × 10^–13: 2.65 ± 0.33 M^–1 s^–1
BSA; BSA, Scatchard
  KF × 10^–5: 6.64 ± 0.17 M^–1
  n (number of binding sites): 1.01 ± 0.07
BSA; λem = 348 nm, pH 7.2
  Decrease in initial BSA fluorescence: ≤ 10%
Normal Vero cell line
  IC50: 16.2 ± 1.7 µM
[4]; first step, pH 7.2
  k2^1st × 10^1: 7.57 ± 0.29 M^–1 s^–1
[4]; second step back reaction
  k–1^2nd × 10^5: 10.99 ± 0.13 s^–1
[4]; second step, pH 7.2
  k2^2nd × 10^2: 14.53 ± 0.22 M^–1 s^–1
EtBr + CT-DNA adduct; EtBr exchange, Scatchard
  n (number of binding sites): 1.00 ± 0.07
EtBr + CT-DNA adduct; EtBr exchange, pH 7.2
  KF × 10^–4 (Scatchard binding constant): 3.96 ± 0.17 M^–1
  Kapp × 10^–6 (apparent binding constant): 8.00 ± 0.23 M^–1
  Ksv × 10^–4 (Stern–Volmer quenching constant): 3.92 ± 0.19 M^–1
  kq × 10^–12 (bimolecular quenching rate constant): 1.70 ± 0.31 M^–1 s^–1
EtBr + CT-DNA adduct; λem = 596 nm, λex = 510 nm, pH 7.2
  Decrease in initial EtBr+CT-DNA fluorescence: ≤ 37%
CT-DNA
  ΔG of binding with CT-DNA: −36 ± 3 kJ mol^–1
Zebrafish embryos [5]; 15 μM, 96 h
  % of survival rate: 86.7%
Zebrafish embryos [5]; 45 μM or higher concentration
  embryos abnormal, difficulty growing into juvenile zebrafish: about 25%
Zebrafish embryos [5]; 90 μM, 96 h
  % of survival rate: 56.7%
Zebrafish embryos [5]; 96 hpf
  drop of survival rate when the concentration increased from 15 to 90 μM: 30%
  morphological changes in zebrafish embryos: did not induce any significant morphological changes
  LC50: 149 µM

## cis-[Pt(NH3)2Cl2] [cisplatin, reference compound]
Zebrafish embryos [6]; 400 μM
  lethality in zebrafish: lethal outcome
Zebrafish embryos [6]; under 15 μM, delayed hatching up to 120 hpf
  toxicity in developing zebrafish embryos: nontoxic
[3]
  SI (IC50 of Vero cell line/IC50 of MCF-7 cell line): 4.02
Zebrafish embryos [5]; 15 μM, 96 h
  % of survival rate: over 90%
Zebrafish embryos [5]; 90 μM, 96 h
  % of hatching rate: about 6.7%
  % of survival rate: 60%
Zebrafish embryos [5]; 96 hpf
  morphological changes in zebrafish embryos: did not induce any significant morphological changes
  LC50: 181 µM
